# Active and inactive are the calls of the source.
# Columns and labels:
# Mus musculus [1] = assay: Toxicity in CD-1 mouse assessed as 2-AG level in spinal cord at 0.3 mg/kg, ip by LC-MS analysis (reference value: 6.4 +/- 0.4 pmol/g); format: organism-based; conditions: in vivo
# Summary of the method: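 Male CD-1 mice received 0.3 mg/kg i.p. in 0.5% DMSO/saline, with formalin (1.25%, 30 µL) injected into the dorsal hind paw. Paw skin or spinal cord was taken at 5 min post-dose. Tissue was homogenized in CHCl3/MeOH/50 mM Tris-HCl (2:1:1) containing d5-2-AG, extracted with chloroform and analysed by LC-MS. n = 4; ANOVA with Bonferroni test.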
# Heart [2] = assay: Cardiotoxicity in Langendorff-perfused Sprague-Dawley rat heart assessed as intraventricular conduction time at 0.1 uM by ECG analysis (reference value: 14.26 +/- 0.71 milliseconds); format: toxicity, tissue-based, Cardiac ventricle
# Heart [3] = assay: Cardiotoxicity in Langendorff-perfused Sprague-Dawley rat heart assessed as heart rate at 0.1 uM by ECG analysis (reference value: 252.78 +/- 9.28 bpm); format: toxicity, tissue-based
# Cannabinoid receptor 2 = Cannabinoid receptor 2 (Homo sapiens, UniProt P34972); assay: Displacement of [3H]-CP-55940 from human recombinant CB2 receptor expressed in HEK293 cells after 90 mins; format: cell-based
# Summary of the method: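 Membranes from HEK-293 cells stably expressing human CB1 (Bmax 2.9 pmol/mg) or CB2 (Bmax 6.0 pmol/mg) incubated 90 min at 30 °C with [3H]-CP-55,940: 0.4 nM for CB1, 0.53 nM for CB2. Non-specific binding defined with 10 µM WIN 55212-2.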
# Heart [4] = assay: Cardiotoxicity in Langendorff-perfused Sprague-Dawley rat heart assessed as heart rate at 1 uM by ECG analysis (reference value: 252.78 +/- 9.28 bpm); format: toxicity, tissue-based
# Heart [5] = assay: Cardiotoxicity in Langendorff-perfused Sprague-Dawley rat heart assessed as time duration of action potential at 0.001 uM by ECG analysis (reference value: 75.65 +/- 0.87 milliseconds); format: toxicity, tissue-based
# Mus musculus [6] = assay: Analgesic activity in CD-1 mouse model of oxaliplatin-induced neuropathic pain assessed as reversal of lowering of threshold to cold stimuli at 10 mg/kg, po coadministered with oxaliplatin for 14 days measured 24 hrs post last dose by cold plate test; format: functional, organism-based
# [7] = molecular target: T1, Lysophosphatidylserine lipase ABHD12 (Rattus norvegicus) (UniProt Q6AYT7); assay: Inhibition of ABHD12 in rat brain membranes up to 500 nM preincubated for 20 mins followed by fluorophosphonate-rhodamine addition measured after 30 mins by competitive affinity based proteomic profiling assay; format: cell membranes; conditions: Membrane
# T1 sequence (whole entry): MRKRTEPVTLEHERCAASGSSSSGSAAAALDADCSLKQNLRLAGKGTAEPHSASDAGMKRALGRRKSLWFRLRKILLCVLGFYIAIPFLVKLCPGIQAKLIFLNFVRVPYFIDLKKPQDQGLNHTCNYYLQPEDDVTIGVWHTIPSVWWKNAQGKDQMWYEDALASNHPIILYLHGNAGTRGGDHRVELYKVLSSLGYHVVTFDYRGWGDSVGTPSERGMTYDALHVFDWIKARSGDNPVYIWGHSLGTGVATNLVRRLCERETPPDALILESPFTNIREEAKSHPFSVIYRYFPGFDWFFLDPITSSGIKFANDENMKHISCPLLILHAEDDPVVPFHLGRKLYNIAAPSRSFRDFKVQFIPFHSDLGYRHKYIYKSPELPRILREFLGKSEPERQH
# Summary of the method: (§1)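 Rat brain membranes (1 mg/mL) preincubated with 1–1000 nM inhibitor or DMSO for 20 min at 37 °C. FP-rhodamine then added and incubated a further 30 min at 37 °C. Samples run on SDS-PAGE and serine hydrolase bands quantified by in-gel fluorescence.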
# Mus musculus [8] = assay: Change in cumulative score in myelin oligodendrocyte glycoprotein (35 to 55)-induced C57BL/6J mouse experimental autoimmune encephalomyelitis model of multiple sclerosis at 3 mg/kg, ip dosed on day 6 postimmunization up to 21 day postimmunization measured from day 8 postimmunization; format: functional, organism-based
# Summary of the method: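 Female C57BL/6J mice immunized with MOG35-55 peptide. Given 3 mg/kg i.p. daily from day 6 post-immunization to the acute stage (21 ± 1 d.p.i.). Clinical score recorded daily and as a cumulative score; n = 7–9 per group.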
# [9] = Selectivity ratio of IC50 for human recombinant C-terminal His-tagged FAAH expressed in sf21 cells to IC50 for recombinant C-terminal His6-tagged human MAGL expressed in Escherichia coli
# Summary of the method: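 Ratio of IC50 values from two radiometric assays, each read by scintillation counting of the aqueous phase after CHCl3/MeOH 1:1 extraction. MGL assay: 10,000xg cytosolic fraction of human recombinant MGL (0.05 µg/sample), 50 mM Tris-HCl pH 7.0, 37 °C, 20 min, 2-arachidonoyl-[3H]-glycerol. FAAH assay: human recombinant FAAH (2 µg/sample), pH 9.5, 37 °C, 30 min, [14C]-anandamide. Means of three experiments.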
# Mus musculus [10] = assay: Inhibition of demyelination in experimental autoimmune encephalomyelitis C57BL/6J mouse spinal cord at 3 mg/kg, ip by luxol fast blue staining based microscopic analysis; format: functional, organism-based
# Summary of the method: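 EAE induced in female C57BL/6J mice with MOG35-55, then 3 mg/kg i.p. daily. AM251 or AM630 (1 mg/kg), where used, given 10 min before each dose. Spinal cord white matter stained with Luxol Fast Blue and demyelinated areas assessed by microscopy.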
# [11] = molecular target: T2, Fatty-acid amide hydrolase 1 (Rattus norvegicus) (UniProt P97612); assay: Inhibition of FAAH in rat brain membranes up to 500 nM preincubated for 20 mins followed by fluorophosphonate-rhodamine addition measured after 30 mins by competitive affinity based proteomic profiling assay; format: cell membranes; conditions: Membrane; summary of the method: as §1
# T2 sequence (whole entry): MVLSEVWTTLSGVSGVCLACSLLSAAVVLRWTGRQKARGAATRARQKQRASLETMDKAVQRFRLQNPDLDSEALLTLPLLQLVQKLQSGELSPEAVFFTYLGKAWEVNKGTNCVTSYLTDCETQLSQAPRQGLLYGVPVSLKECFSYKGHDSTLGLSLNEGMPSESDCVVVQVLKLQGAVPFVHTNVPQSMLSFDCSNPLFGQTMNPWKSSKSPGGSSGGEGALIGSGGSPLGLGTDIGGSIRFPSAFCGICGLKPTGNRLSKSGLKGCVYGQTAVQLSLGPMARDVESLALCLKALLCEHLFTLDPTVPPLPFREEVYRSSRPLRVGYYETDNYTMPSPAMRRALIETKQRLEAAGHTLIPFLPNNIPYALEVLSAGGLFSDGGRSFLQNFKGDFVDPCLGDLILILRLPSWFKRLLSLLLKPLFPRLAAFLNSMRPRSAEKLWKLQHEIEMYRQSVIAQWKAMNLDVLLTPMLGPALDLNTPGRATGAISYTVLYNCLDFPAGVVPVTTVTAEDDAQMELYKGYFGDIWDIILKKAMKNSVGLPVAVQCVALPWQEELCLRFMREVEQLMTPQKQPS
# Mus musculus [12] = assay: Reduction of IBA1 positive cells in white matter anterior fasciculus of experimental autoimmune encephalomyelitis C57BL/6J mouse spinal cord at 3 mg/kg, ip by immunofluorescence assay; format: functional, organism-based
# Summary of the method: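 Female C57BL/6J mice immunized with MOG35-55 received 3 mg/kg i.p. daily. Spinal cord white matter (anterior fasciculus) was stained for Iba1, with DAPI nuclear counterstain. Iba1-positive cells were counted per optic field. One-way ANOVA with Bonferroni test.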
# Sequence of Cannabinoid receptor 2 (P34972 whole entry): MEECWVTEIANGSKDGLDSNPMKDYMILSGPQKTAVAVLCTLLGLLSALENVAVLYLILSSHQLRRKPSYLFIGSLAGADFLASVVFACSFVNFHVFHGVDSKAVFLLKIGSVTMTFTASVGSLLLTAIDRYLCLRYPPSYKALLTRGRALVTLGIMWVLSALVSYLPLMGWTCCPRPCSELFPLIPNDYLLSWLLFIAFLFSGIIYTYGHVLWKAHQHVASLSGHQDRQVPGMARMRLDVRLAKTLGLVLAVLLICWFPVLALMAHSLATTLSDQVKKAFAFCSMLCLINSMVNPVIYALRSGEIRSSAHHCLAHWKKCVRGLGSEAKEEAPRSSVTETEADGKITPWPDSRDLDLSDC
SMILES,Activity (Mus musculus [1]),Time (Heart [2]),Activity (Heart [3]),IC50 (Cannabinoid receptor 2),Activity (Heart [4]),Time (Heart [5]),Activity (Mus musculus [6]),inhibition [7],Activity (Mus musculus [8]),Ratio IC50 [9],inhibition (Mus musculus [10]),inhibition [11],Activity (Mus musculus [12])
O=C1[C@H](c2ccc(F)cc2)[C@@H](c2ccc3c(c2)OCO3)N1C1CCN(C(=O)n2cncn2)CC1 (racemic) [listing 1 of 2 here],9.7 pmol/g,13.75 ms,252.65 bpm,> 10 µM,255.5 bpm,76.38 ms,–,–,–,–,–,–,–
O=C1[C@H](c2ccc(F)cc2)[C@@H](c2ccc3c(c2)OCO3)N1C1CCN(C(=O)n2cncn2)CC1 (racemic) [listing 2 of 2 here],–,–,–,–,–,–,Active,inactive,Active,389,Active,inactive,Active

# — ChEMBL document CHEMBL3785023, “Development and Pharmacological Characterization of Selective Blockers of 2-Arachidonoyl Glycerol Degradation with Efficacy in Rodent Models of Multiple Sclerosis and Pain” (J Med Chem, 2016)
